Data set [1] has as its target 72 kDa type IV collagenase (Homo sapiens, UniProt P08253). Nature of the data set: Inhibition of human recombinant MMP2 catalytic domain using Mca-Pro-Leu-Gly-Leu-Dpa-Ala-Arg-NH2 fluorogenic substrate. An outline of the steps:
(§1)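 Recombinant human catalytic domains (MMP-2; MMP-9 lacking fibronectin type II insert and MMP-12, both E. coli-expressed) at 10 ng per well with fluorogenic substrate. Buffer: 50 mM Tris pH 7.4, 0.2 M NaCl, 10 mM CaCl₂, ZnCl₂, 0.05% v/v Brij-35. Fluorescence rise (ex 320/em 440 nm) read for 15 min at 20 °C over inhibitor series up to 1000 nM (or 100 µM). IC50 by sigmoidal fit, triplicate.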

Data set [2] concerns the target Matrix metalloproteinase-9 (Homo sapiens, UniProt P14780). Nature of the data set: Inhibition of human recombinant MMP9 catalytic domain using Mca-Pro-Leu-Gly-Leu-Dpa-Ala-Arg-NH2 fluorogenic substrate. An outline of the steps: as §1
Data set [3] addresses Macrophage metalloelastase (Homo sapiens, UniProt P39900). Nature of the data set: Inhibition of human recombinant MMP12 catalytic domain Mca-Pro-Leu-Gly-Leu-Dpa-Ala-Arg-NH2 fluorogenic substrate. An outline of the steps: as §1
The subject of data set [4] is Liver. Put plainly: Drug uptake in HT1080 cells xenografted mouse liver after 90 mins. The data set is classed as ADME, cell-based, HT-1080. The following applies: in vivo, 1.5 h. Summed up: (§2)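 Male BALB/c nu/nu mice, 7–8 weeks old, were given (2–2.5)×10⁶ HT1080 cells s.c. in the right shoulder in Matrigel/EMEM (1:1). They were used 14–21 days later at tumor volume 0.3–0.6 mL. [¹⁸F]FB-ML5 was given alone or co-injected with 2.5 mg/kg ML5. Tissues were weighed and gamma-counted. SUVmean = tissue MBq/g ÷ (injected MBq/body weight g). n = 6 per group, mean ± SD, unpaired t-test.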

A short description of data set [5]: Drug uptake in HT1080 cells xenografted mouse assessed as heart to plasma ratio after 90 mins in presence of non-radioactive ML5. The data set is classed as ADME, cell-based, HT-1080. As to conditions: heart and plasma. An outline of the steps: (§3)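 Same HT1080 subcutaneous xenograft in male BALB/c nude mice. The tracer was co-injected with 2.5 mg/kg non-radioactive ML5 and scanned for 90 min. Organs and plasma were gamma-counted ex vivo at 90 min p.i. The tissue/plasma SUV_mean ratio was calculated. n = 6, mean SD, unpaired two-sided t-test against the group without ML5.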

Data set [6] concerns Lung. Nature of the data set: Drug uptake in HT1080 cells xenografted mouse lung after 90 mins. The class given is ADME, cell-based, HT-1080. The following applies: in vivo, 1.5 h. Summed up:
as §2

Data set [7] relates to Intestine. Nature of the data set: Drug uptake in HT1080 cells xenografted mouse large intestine after 90 mins in presence of non-radioactive ML5. The class given is ADME, cell-based, HT-1080. The following applies: in vivo, 1.5 h. An outline of the steps:
as §2

The subject of data set [8] is Tumour. Nature of the data set: Drug uptake in HT1080 cells xenografted mouse tumor after 90 mins in presence of non-radioactive ML5. The class given is ADME, Neoplasm, HT-1080. The following applies: in vivo, 1.5 h. Summed up: as §2
Data set [9] can be described thus: Drug uptake in HT1080 cells xenografted mouse assessed as heart to plasma ratio after 90 mins. The data set is classed as ADME, cell-based, HT-1080. As to conditions: heart and plasma. Summed up: (§4)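 Male BALB/c nude mice, 7–8 weeks, with (2–2.5)×10⁶ HT1080 cells in Matrigel/EMEM injected subcutaneously into the right shoulder. Tracer injected when tumors reached 0.3–0.6 mL (14–21 days), followed by a 90 min microPET scan. Ex vivo: organs and plasma gamma-counted at 90 min p.i. SUV_mean for each tissue divided by plasma SUV_mean. n = 6, mean SD.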

For data set [10], the system named is Heart. Nature of the data set: Drug uptake in HT1080 cells xenografted mouse heart after 90 mins. The data set is classed as ADME, cell-based, HT-1080. The following applies: in vivo, 1.5 h. Summed up:
as §2

The test system of data set [11] is Heart. Nature of the data set: Drug uptake in HT1080 cells xenografted mouse heart after 90 mins in presence of non-radioactive ML5. The data set is classed as ADME, cell-based, HT-1080. As to conditions: in vivo, 1.5 h. Summed up: as §2
The subject of data set [12] is Liver. Put plainly: Drug uptake in HT1080 cells xenografted mouse liver after 90 mins in presence of non-radioactive ML5. The class given is ADME, cell-based, HT-1080. As to conditions: in vivo, 1.5 h. An outline of the steps:
as §2

Data set [13] has as its system Intestine. Nature of the data set: Drug uptake in HT1080 cells xenografted mouse small intestine after 90 mins. As to conditions: in vivo, 1.5 h. The data set is classed as ADME, cell-based, HT-1080. An outline of the steps:
as §2

Data set [14] concerns Bone. Put plainly: Drug uptake in HT1080 cells xenografted mouse bone after 90 mins in presence of non-radioactive ML5. The data set is classed as ADME, cell-based, Bone element, HT-1080. The following applies: in vivo, 1.5 h. An outline of the steps: as §2
Data set [15] can be described thus: Drug uptake in HT1080 cells xenografted mouse assessed as bone to plasma ratio after 90 mins. The class given is ADME, cell-based, HT-1080. The following applies: bone and plasma. An outline of the steps:
as §4

The subject of data set [16] is Plasma. Put plainly: Drug uptake in HT1080 cells xenografted mouse plasma after 90 mins in presence of non-radioactive ML5. The data set is classed as ADME, cell-based, HT-1080. The following applies: in vivo, 1.5 h. Summed up:
as §2

Data set [17] in a line: Drug uptake in HT1080 cells xenografted mouse assessed as liver to plasma ratio after 90 mins. The data set is classed as ADME, cell-based, HT-1080. As to conditions: liver and plasma. An outline of the steps: as §4
Data set [18] relates to Plasma. Put plainly: Drug uptake in HT1080 cells xenografted mouse plasma after 90 mins. The data set is classed as ADME, cell-based, HT-1080. The following applies: in vivo, 1.5 h. An outline of the steps:
as §2

Data set [19] is described as follows: Octanol-water partition coefficient, log P of the compound. The class given is physicochemical. An outline of the steps:
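About 5 kBq [¹⁸F]FB-ML5 in saline was mixed with 495 µL PBS pH 7.4 and 500 µL n-octanol. Vortexed 5 min, centrifuged 5 min at 3000 rpm, then 100 µL of each layer gamma-counted. logP = log₁₀(cpm octanol/cpm aqueous), triplicate.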

Data set [20] in a line: Drug uptake in HT1080 cells xenografted mouse assessed as tumor to plasma ratio after 90 mins. The data set is classed as ADME, cell-based, HT-1080. As to conditions: tumor and plasma. Summed up: as §4
Data set [21] in a line: Drug uptake in HT1080 cells xenografted mouse assessed as large intestine to plasma ratio after 90 mins in presence of non-radioactive ML5. The class given is ADME, cell-based, HT-1080. The following applies: large intestine and plasma. An outline of the steps: as §3
Data set [22] can be described thus: Drug uptake in HT1080 cells xenografted mouse assessed as liver to plasma ratio after 90 mins in presence of non-radioactive ML5. As to conditions: liver and plasma. The data set is classed as ADME, cell-based, HT-1080. Summed up: as §3
The subject of data set [23] is Intestine. Put plainly: Drug uptake in HT1080 cells xenografted mouse large intestine after 90 mins. The class given is ADME, cell-based, HT-1080. The following applies: in vivo, 1.5 h. An outline of the steps:
as §2

The subject of data set [24] is Plasma. Put plainly: Drug uptake in HT1080 cells xenografted mouse plasma assessed as parent compound after 90 mins. The class given is ADME, cell-based, HT-1080. As to conditions: in vivo, 1.5 h. An outline of the steps:
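Parent fraction in plasma of control HT1080-bearing mice at 90 min p.i. Plasma (250 µL) was deproteinized with 750 µL ACN, centrifuged 3 min at 3000 rpm and filtered (0.22 µm). Analysed by semi-preparative reverse-phase HPLC with radioactivity detection; % intact tracer of total plasma radioactivity, n = 2.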

Data set [25] has as its system Bone. Nature of the data set: Drug uptake in HT1080 cells xenografted mouse bone after 90 mins. The class given is ADME, cell-based, Bone element, HT-1080. As to conditions: in vivo, 1.5 h. An outline of the steps:
as §2

For data set [26], the system named is Lung. Put plainly: Drug uptake in HT1080 cells xenografted mouse lung after 90 mins in presence of non-radioactive ML5. The data set is classed as ADME, cell-based, HT-1080. As to conditions: in vivo, 1.5 h. An outline of the steps: as §2
A short description of data set [27]: Drug uptake in HT1080 cells xenografted mouse assessed as tumor to plasma ratio after 90 mins in presence of non-radioactive ML5. The data set is classed as ADME, cell-based, HT-1080. As to conditions: tumor and plasma. Summed up:
as §3

A short description of data set [28]: Drug uptake in HT1080 cells xenografted mouse assessed as bone to plasma ratio after 90 mins in presence of non-radioactive ML5. The class given is ADME, cell-based, HT-1080. As to conditions: bone and plasma. Summed up:
as §3

Data set [29] concerns Tumour. Nature of the data set: Drug uptake in HT1080 cells xenografted mouse tumor after 90 mins. The following applies: in vivo, 1.5 h. The class given is ADME, Neoplasm, HT-1080. An outline of the steps: as §2
The nature of data set [30]: Drug uptake in HT1080 cells xenografted mouse assessed as large intestine to plasma ratio after 90 mins. The following applies: large intestine and plasma. The data set is classed as ADME, cell-based, HT-1080. Summed up:
as §4

The results in this text go back to ChEMBL document CHEMBL3352502, “A dual inhibitor of matrix metalloproteinases and a disintegrin and metalloproteinases, [¹⁸F]FB-ML5, as a molecular probe for non-invasive MMP/ADAM-targeted imaging” (Bioorg Med Chem, 2015).

Matrix metalloproteinase-9, sequence (P14780 whole entry, the tested form may be a part): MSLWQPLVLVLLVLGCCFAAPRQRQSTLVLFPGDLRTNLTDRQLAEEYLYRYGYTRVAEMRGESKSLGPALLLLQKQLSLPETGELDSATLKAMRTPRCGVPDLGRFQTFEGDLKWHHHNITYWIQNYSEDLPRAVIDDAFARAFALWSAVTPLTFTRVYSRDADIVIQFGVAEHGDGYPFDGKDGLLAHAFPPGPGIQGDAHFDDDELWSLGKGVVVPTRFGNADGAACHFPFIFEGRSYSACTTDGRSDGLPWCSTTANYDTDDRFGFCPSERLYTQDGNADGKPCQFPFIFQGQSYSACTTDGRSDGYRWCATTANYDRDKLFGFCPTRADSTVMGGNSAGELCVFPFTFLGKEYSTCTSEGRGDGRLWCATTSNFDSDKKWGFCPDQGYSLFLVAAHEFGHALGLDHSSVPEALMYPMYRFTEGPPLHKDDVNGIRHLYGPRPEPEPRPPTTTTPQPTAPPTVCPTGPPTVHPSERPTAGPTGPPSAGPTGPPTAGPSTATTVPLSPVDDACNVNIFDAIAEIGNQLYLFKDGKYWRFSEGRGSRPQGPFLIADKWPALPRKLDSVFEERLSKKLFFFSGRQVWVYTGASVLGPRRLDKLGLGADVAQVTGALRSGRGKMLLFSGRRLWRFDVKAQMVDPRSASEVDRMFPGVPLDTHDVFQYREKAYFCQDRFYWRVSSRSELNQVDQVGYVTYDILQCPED
Macrophage metalloelastase, sequence (P39900 whole entry, the tested form may be a part): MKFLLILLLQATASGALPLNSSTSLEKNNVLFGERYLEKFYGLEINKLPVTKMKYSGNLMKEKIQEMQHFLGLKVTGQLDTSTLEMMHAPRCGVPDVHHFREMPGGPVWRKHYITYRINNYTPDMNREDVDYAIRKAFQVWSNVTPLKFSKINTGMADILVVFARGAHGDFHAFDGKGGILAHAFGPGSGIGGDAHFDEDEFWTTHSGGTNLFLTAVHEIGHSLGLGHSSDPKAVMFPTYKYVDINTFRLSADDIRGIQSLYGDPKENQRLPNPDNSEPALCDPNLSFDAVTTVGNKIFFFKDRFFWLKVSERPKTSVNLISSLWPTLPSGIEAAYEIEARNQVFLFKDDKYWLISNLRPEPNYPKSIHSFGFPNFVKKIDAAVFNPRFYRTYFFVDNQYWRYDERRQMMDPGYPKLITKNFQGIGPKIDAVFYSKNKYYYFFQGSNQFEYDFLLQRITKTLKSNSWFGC
72 kDa type IV collagenase, sequence (P08253 whole entry, the tested form may be a part): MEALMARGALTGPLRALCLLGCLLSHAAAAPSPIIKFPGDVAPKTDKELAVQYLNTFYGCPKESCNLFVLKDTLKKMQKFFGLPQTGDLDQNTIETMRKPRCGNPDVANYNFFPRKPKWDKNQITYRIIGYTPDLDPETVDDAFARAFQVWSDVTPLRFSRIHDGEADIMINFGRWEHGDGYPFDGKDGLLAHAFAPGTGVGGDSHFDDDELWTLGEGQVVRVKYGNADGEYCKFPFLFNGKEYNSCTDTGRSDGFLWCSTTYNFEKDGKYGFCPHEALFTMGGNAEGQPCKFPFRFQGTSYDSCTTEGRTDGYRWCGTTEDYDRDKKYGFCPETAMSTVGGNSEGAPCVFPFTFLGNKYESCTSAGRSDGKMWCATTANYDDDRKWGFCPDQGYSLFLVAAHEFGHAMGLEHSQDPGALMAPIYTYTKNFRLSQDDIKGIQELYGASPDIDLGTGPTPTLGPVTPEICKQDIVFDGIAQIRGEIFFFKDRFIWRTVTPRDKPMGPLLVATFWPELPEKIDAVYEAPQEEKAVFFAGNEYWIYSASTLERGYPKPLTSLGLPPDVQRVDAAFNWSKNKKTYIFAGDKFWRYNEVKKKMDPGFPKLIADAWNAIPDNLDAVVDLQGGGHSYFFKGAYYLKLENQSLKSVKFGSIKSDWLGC

For `CC(C)C[C@H](CC(=O)NO)C(=O)N[C@@H](Cc1ccccc1)C(=O)N[C@@H](CCCCNC(=O)c1ccc(F)cc1)C(N)=O`, the figures for the IC50 in data set [1], in data set [2] and in [3] were 0.0125 µM, 0.0315 µM and 0.138 µM, respectively.
`CC(C)C[C@H](CC(=O)NO)C(=O)N[C@@H](Cc1ccccc1)C(=O)N[C@@H](CCCCNC(=O)c1ccc([18F])cc1)C(N)=O`: the SUV is 4.58 with Liver [4]; 0.254 in the data set on Lung [6]; 2.75 in the data set with Intestine [7]; 0.041 in the data set with Tumour [8]; 0.111 in the data set with Heart [10]; 0.043 in the data set with Heart [11]. For the same compound, the SUV worked out at 2 with Liver [12]; 5.207 in the data set on Intestine [13]; 0.017 in the data set with Bone [14]; 0.185 in the data set on Plasma [16]; 0.238 in the data set on Plasma [18]; 1.8 with Intestine [23]. Besides, the values for the SUV in the data set on Bone [25], in the data set with Lung [26] and in the data set on Tumour [29] were 0.041, 0.106 and 0.145, respectively. Also, the Kp (as a rule, tissue or fluid exposure divided by exposure in the circulation) at 1.5 h in data set [5] came to 0.235; in [9] it was 0.482; in data set [15] it was 0.179; in [17] it was 19.2; in data set [20], 0.597; in [21] it was 14.8. The Kp at 1.5 h in [22] came out at 10.9; in data set [27] it was 0.231; in data set [28], 0.09; in data set [30], 7.83. Also, the lipophilicity (logP) (commonly the decadic logarithm of the partition coefficient of the neutral form, usually between octanol and water) in data set [19] turned out to be 1.11. In addition, in the data set with Plasma [24], the Drug uptake was determined as 23.2%.
Regarding `CC(C)C[C@H](CC(=O)NO)C(=O)N[C@@H](Cc1ccccc1)C(=O)N[C@@H](CCCCN)C(N)=O`, the IC50 – broadly, the point on the concentration scale where inhibition reaches its midpoint – in data set [1] turned out to be 0.0074 µM; in data set [2] it was 0.0195 µM; in data set [3] it was 0.002 µM.
Take `CC(C)C[C@H](CC(=O)NOC(=O)c1ccc(F)cc1)C(=O)N[C@@H](Cc1ccccc1)C(=O)N[C@@H](CCCCNC(=O)c1ccc(F)cc1)C(N)=O`: the IC50 in [2] came to 1.49 µM.
